# Screening data (PubChem)
# SF-1 act: SF-1 (human) activation. Q13285. CHO-K1 Gal4-SF-1 LBD luciferase reporter; % increase over DMSO SF-1-specific signal. activation, % at 10 µM. actives 1.9% (n = 65,000);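 active means activation above the mean activation of all tested compounds plus 3 SD, cut at about 50% in these data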
#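 Material: CHO-K1 cells with Gal4–hSF-1 LBD chimera plus Gal4-driven luciferase / Input: 4,000 CHO-K1 cells per well / Incubation: compound exposure 20 h at 37 °C / Signal: luminescence read 15 min after SteadyLite luciferase reagent, after room-temperature equilibration / Read-out: percent activation versus DMSO / Benchmarks: DMSO negative control and −SF1 background wells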
# Candida biofilm: kills Candida albicans biofilms; inhibition, % at 6 µM; AID 834; actives 0.14% (n = 85,000); C. albicans biofilm + clotrimazole, Alamar Blue;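 active means inhibition above 20%; inactive means inhibition below 20%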;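 further: preformed 24 hr biofilms exposed to compound for 48 hr; 0% = biofilm without compound and 100% = blank killed by clotrimazole plus chlorhexidine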
# RORa activator: activators of human nuclear receptor RORA; P35398; CHO-K1 Gal4-RORA LBD luciferase reporter, luminescence; percent increase over mock-subtracted basal signal; activation, % at 10 µM; actives 1.5% (n = 65,000);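 active means activation above the mean of all tested compounds plus 3 SD, cut at about 49% in these data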;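 further: 0% = DMSO-treated RORA cells and 100% = added signal equal to DMSO minus mock-transfected cells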
# Target sequence (P35398 whole entry, looked up, the tested form may be a part): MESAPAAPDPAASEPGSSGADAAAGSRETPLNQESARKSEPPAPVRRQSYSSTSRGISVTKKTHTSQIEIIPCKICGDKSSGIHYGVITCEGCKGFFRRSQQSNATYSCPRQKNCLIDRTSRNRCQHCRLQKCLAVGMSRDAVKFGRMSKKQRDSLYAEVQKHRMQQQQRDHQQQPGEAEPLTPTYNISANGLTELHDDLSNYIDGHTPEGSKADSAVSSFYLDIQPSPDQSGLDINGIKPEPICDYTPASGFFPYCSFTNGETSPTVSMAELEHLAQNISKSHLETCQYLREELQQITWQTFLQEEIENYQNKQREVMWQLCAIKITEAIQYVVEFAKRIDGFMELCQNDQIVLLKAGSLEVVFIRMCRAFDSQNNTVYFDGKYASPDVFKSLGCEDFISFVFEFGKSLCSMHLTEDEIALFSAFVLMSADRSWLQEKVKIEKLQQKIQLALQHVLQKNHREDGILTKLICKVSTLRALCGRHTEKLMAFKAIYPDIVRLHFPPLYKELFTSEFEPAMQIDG
# JNK3 inh: inhibitors of human JNK3 kinase; AID 746; inhibition, % at 8 µM; P53779; actives 0.61% (n = 60,000); purified JNK3 kinase activity, HTS; in the data active means inhibition above about 17%;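 further: 0% = DMSO and 100% = reference inhibitor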
# The depositor's hits bear a star; . = no result shown. An excerpt weighted towards active compounds, which were near 2.3% of everything screened.
SMILES,SF-1 act,Candida biofilm,RORa activator,JNK3 inh
COc1ccc(-n2ncc3c(Nc4cccc(C)c4)ncnc32)cc1,80*,7,30,-5
O=C(NCC1CCCO1)c1ccc(/C=N/O)nc1 (stereo not given),-4,4,14,2
COc1ccccc1N1CCN(CC(O)COc2ccc3c(c2)CCC3)CC1 (stereo not given),.,5,.,.
Cc1cc(S(=O)(=O)N2CCCCCC2)c(Cl)cc1Cl,.,-3,.,.
COc1cccc(CN2CCNC(=O)C2CC(=O)O)c1OC (stereo not given),17,11,-1,-9
CC(=O)/C=C(\C)Nc1ccc(-c2cnc(-c3ccccc3)o2)cc1,57*,9,88*,3
CC(=O)Nc1cccc(NC(=O)c2oc3ccccc3c2C)c1,51*,-5,48,4
Cc1nc(Nc2ncc3c(n2)CCCC3=O)nc2ccccc12,-7,0,-21,-6
Cc1ccc(NC(=O)NCc2ccc3c(c2)OCO3)cc1,.,0,.,.
Cc1oc2cc(O)cc(O)c2c(=O)c1-c1ccc2c(c1)OCCCO2,50*,10,58*,-7
CCCn1c(=N)n(CCOCCOCCn2c(=N)n(CCC)c3ccccc32)c2ccccc21,.,1,.,.
COc1ccc(-c2cc(C(=O)N3CCCCC3)no2)cc1OC,77*,6,6,-5
Fc1ccccc1CSc1nnc(-c2ccccc2)o1,58*,-1,41,10
CN(C)c1ccc(C(=O)OCC(=O)c2cccs2)cc1,52*,4,7,.
CC(C)CC(=O)N1CCN(S(=O)(=O)c2ccc3ccccc3c2)CC1,.,-4,.,.
COc1ccc(COC(=O)NNC(=O)c2ccccc2Cl)cc1,.,0,.,.
CC1(C)NC(=O)N(CCCCOc2ccc(Br)cc2Cl)C1=O,.,-5,.,.
COC(=O)c1ccccc1NC(=O)COC(=O)c1ccc(C)c(NC(=O)c2ccco2)c1,-5,8,-16,5
CCCCCCc1ccc(-c2ncc(N)cn2)cc1,59*,2,50*,-1
Clc1ccc(OCc2nc(-c3ccncc3)no2)c(Cl)c1,86*,10,48,5
COC(=O)c1c(C)[nH]c(C(=O)OCc2ccc(F)cc2)c1C,60*,7,30,8
Cc1ncoc1C(=O)Nc1cccc(Cl)c1,46,5,33,0
CC(=O)c1ccc(Nc2ncnc3c2oc2ccccc23)cc1,89*,-3,23,7
CC(C)(C)c1ccc(OCCn2ccccc2=O)cc1,67*,5,39,-1
c1ccc(CCCc2nc(-c3ccccn3)no2)cc1,57*,-1,50*,2
SMILES,SF-1 act,Candida biofilm,RORa activator,JNK3 inh
CC(=O)Nc1nc(COc2ccccc2)cs1,38,8,51*,-3
Cc1c(C(=O)Nc2ccc(Cl)cn2)oc2ccccc12,2,-3,-20,-1
COc1cc(NS(=O)(=O)c2ccc3c(c2)n(C)c(=O)n3C)cc(OC)c1,.,13,.,.
Cc1ccc(C(=O)/C=C/Nc2ccccc2C(N)=O)o1,63*,-1,34,-1
COc1ccc2c(c1OC)C(=O)N(c1ccccn1)C2,69*,5,52*,-3
O=c1[nH]c(=O)n(Cc2ccco2)c2c1C(C(F)(F)F)(C(F)(F)F)N=C(Cc1ccccc1)N2,.,2,.,.
C=CCSc1n[nH]c(-c2ccc(OCCCC)cc2)n1,68*,6,31,-2
Cn1c(-n2c(CCCN3C(=O)c4ccccc4C3=O)nc3ccccc3c2=O)nc2ccccc21,-9,8,-8,1
COc1ccc(-c2nc(N3CCOCC3)nc3nn4c(C)c(CCC(=O)O)c(C)nc4c23)cc1,-4,2,-12,0
N/C(COc1cccc(C(F)(F)F)c1)=N\NC(=O)c1cccnc1Oc1ccccc1,.,11,.,.
c1cncc(Nc2nc(-c3cccs3)cs2)c1,76*,6,59*,-5
Cc1ccccc1OCc1nnc(SCC(=O)Nc2ccc(N3CCOCC3)c(Cl)c2)n1C,.,5,.,.
CC(C)(C)n1ncc2c(=O)n(CC(=O)NCc3ccccc3)cnc21,78*,2,56*,-6
COc1ccc(NC(=O)c2cc(-c3ccccc3OC)on2)cc1,12,.,49*,1
COc1ccccc1-n1cnc2cc(NCc3ccco3)ccc21,56*,1,50*,1
COC(=O)\C(C(C)=O)=C(/C=C/C=C/C=C/N(C)C)N(C)C,.,0,.,.
Cn1nnnc1SCc1ccc(C(=O)Nc2nccs2)cc1,57*,3,44,20*
CCCCC(=O)Nc1ccccc1C(=O)N1CCOCC1,.,-3,.,.
COC(=O)c1cn(NC(=O)c2cccc(N(C)C)c2)c(=O)c2ccccc12,2,.,-2,.
O=C(Nc1ncc(Cc2ccccc2)s1)c1cccs1,39,0,43,6
O=C(Nc1ccc2c(c1)OCO2)c1cccc(Cl)c1,67*,4,30,-3
c1cnc(N2CCN(c3ncnc4c3oc3ccccc34)CC2)nc1,-13,7,-10,-3
O=c1cc(-c2ccccc2)[nH]c2nc3ccccc3n12,3,-1,7,19*
COCCCN(C(C)=O)c1nc(-c2ccc(OC)cc2)cs1,98*,3,84*,7
CCCn1c(SCC(=O)NCCc2ccccc2)nnc1-c1ccco1,.,3,.,.
SMILES,SF-1 act,Candida biofilm,RORa activator,JNK3 inh
CCN(CC)S(=O)(=O)c1ccc(NC(=O)c2ccccn2)cc1,55*,9,49*,10
CCOC(=O)c1cnc(-c2ccccc2)nc1N(C)C,.,4,.,.
Cc1c(C(=O)Nc2cnccn2)oc2ccccc12,56*,7,45,-8
Cc1cc(C(=O)Nc2sc3c(c2C#N)CCCC3)no1,71*,1,41,6
COc1ccc(-n2ncc3c(NCc4ccco4)ncnc32)cc1,69*,9,62*,11
CN(C)S(=O)(=O)c1ccc(NC(=O)c2ccccn2)cc1,74*,1,57*,-1
Cc1sc2nc(NCCO)[nH]c(=O)c2c1C,25,5,-32,2
CC1CCCN(c2ccc(C(=O)NCC3CCCO3)cn2)C1 (stereo not given),58*,8,28,-4
COc1ccc2c(c1OC)C(=O)N(c1cccc(C)c1)C2,11,4,12,-5
O=C(c1ccccc1)c1ccc(N2CCOCC2)c(F)c1,46,9,74*,-3
CCNC(=O)CSc1nc2ccccc2c(=O)n1-c1cc(OC)ccc1OC,.,5,.,.
CCCc1cc2c(=O)c(-c3ccccn3)coc2cc1OC,76*,4,54*,3
O=C(COC(=O)C1=COCCO1)NCCCc1ccccc1,-4,7,-12,0
CC(=O)N1CCN=C1SCc1ccc(Br)cc1,-7,24*,-13,0
Cc1sc(NC(=O)c2cccs2)nc1-c1ccccc1,46,7,17,3
Cn1c(SCc2ccccc2F)nc2cccnc21,6,6,80*,4
CC(C)(c1ccccc1)c1ccc(OCCn2cnc3ccccc3c2=O)cc1,.,-4,.,.
